Assay [1] concerns Human immunodeficiency virus 1. Put plainly: Antiviral activity against HIV1 infected in human H9 cells. Particulars: Human immunodeficiency virus 1, H9; read-out: CIC95. The assay is classed as functional. In short, it runs like this:
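Multiple-cycle viral spread assay in HIV-1-infected H9 T-lymphoid cells; value is CIC95, the concentration giving >95% protection from viral infection.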

Assay [2] addresses T1, Human immunodeficiency virus type 1 integrase (Human immunodeficiency virus 1, UniProt Q7ZJM1). The assay is described as follows: Inhibition of recombinant HIV1 integrase using unprocessed donor DNA by coupled assay. The procedure, abridged:
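Unprocessed donor DNA and inhibitor incubated with recombinant integrase together for 30 min, then target DNA added; strand-transfer product measured. Final DMSO 10%. IC50 from serial 2-fold dilutions in duplicate or triplicate; values without error limits are the average of these.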

For assay [3], the target named is T1, Human immunodeficiency virus type 1 integrase. The assay is described as follows: Inhibition of recombinant HIV1 integrase using preprocessed donor DNA treated after washing excess enzyme by strand transfer assay. In short, it runs like this:
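Integrase preincubated with preprocessed donor DNA, unbound enzyme washed off, then target DNA and inhibitor added together. Strand transfer product measured. Final DMSO 10%. IC50 from serial 2-fold dilutions run in duplicate or triplicate; values without error limits are the average of these.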

Assay [4] deals with Type II restriction enzyme EcoRI (Escherichia coli, UniProt P00642). The assay is described as follows: Inhibition of Escherichia coli ECOR1.
The nature of assay [5]: Inhibition of DNAse.
The target in assay [6] is T1, Human immunodeficiency virus type 1 integrase. The assay is described as follows: Inhibition of HIV1 integrase-mediated preintegration complex formation by Southern blotting. In short, it runs like this: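 Preintegration complexes were isolated from HIV-1-infected cells, partially purified and used in an integration reaction. Products were analysed by Southern blotting and quantified by phosphorimaging. IC₅₀ values without error limits are the average of duplicate or triplicate data sets.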

Assay [7] shares this target. Put plainly: Inhibition of recombinant HIV1 integrase using preprocessed donor DNA by assembly assay. The procedure, abridged:
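Recombinant integrase and inhibitor were incubated with preprocessed donor DNA, unbound integrase was washed off, then target DNA was added. The read-out is the strand-transfer product. Final DMSO was 10%. IC₅₀ came from 2-fold dilution series run in duplicate or triplicate.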

Assay [8] has the same target. The assay is described as follows: Inhibition of HIV1 integrase assessed as inhibition of 3'-end processing reaction. The procedure, abridged:
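Specific 3′-end processing of LTR donor-sequence oligonucleotide substrates, run with […]. IC₅₀ values without error limits are the average of duplicate or triplicate data sets.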

SMILES strings stand for the structures. Bounds are passed on as bounds.

T1 sequence (Q7ZJM1 whole entry): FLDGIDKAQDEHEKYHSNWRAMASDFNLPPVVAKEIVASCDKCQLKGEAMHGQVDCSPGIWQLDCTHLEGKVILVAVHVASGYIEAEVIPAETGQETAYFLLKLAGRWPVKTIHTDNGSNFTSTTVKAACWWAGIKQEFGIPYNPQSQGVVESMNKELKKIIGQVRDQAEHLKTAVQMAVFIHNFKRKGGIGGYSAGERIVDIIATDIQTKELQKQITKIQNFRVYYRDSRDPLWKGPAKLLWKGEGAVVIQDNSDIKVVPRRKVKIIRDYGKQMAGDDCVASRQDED
Type II restriction enzyme EcoRI, sequence (P00642 whole entry): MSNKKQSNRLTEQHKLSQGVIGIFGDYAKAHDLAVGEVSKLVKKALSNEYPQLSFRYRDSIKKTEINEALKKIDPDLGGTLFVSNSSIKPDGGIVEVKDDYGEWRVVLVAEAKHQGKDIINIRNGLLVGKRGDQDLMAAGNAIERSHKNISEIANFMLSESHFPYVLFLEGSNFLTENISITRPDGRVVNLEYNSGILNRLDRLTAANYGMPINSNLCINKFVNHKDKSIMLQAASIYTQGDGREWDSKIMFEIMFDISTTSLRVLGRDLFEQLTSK

`C=C(CC[C@@H](C)[C@H]1CC=C2C3=C([C@@H](O)[C@H](OC(C)=O)[C@@]21C)[C@@]1(C)C[C@@H](OC(=O)CCC(=O)O)[C@H](O)C(C)(C)[C@@H]1CC3)C(C)C`: the IC95 in assay [1] stood at 6 µM. Besides, the IC50 in assay [2] is 3 µM; in assay [3], 12 µM; in assay [4], over 50 µM; in assay [5] it was over 50 µM.
Take `CC(=O)O[C@H]1[C@H](O)C2=C(CC[C@H]3C(C)(C)[C@@H](OS(=O)(=O)O)[C@H](OC(=O)CCCCCCCCCCCCCCCO)C[C@]23C)[C@@H]2CC[C@H]([C@H](C)CCC3(C(C)(C)O)CO3)[C@]21C` (some centres undefined): the IC50 in assay [6] is 50 µM; in assay [2], 5.6 µM; in assay [7] it was 12 µM; in assay [8], 2 µM; in assay [3] it was 5.6 µM; in assay [4], over 50 µM. The same molecule yielded an IC50 in assay [5] of over 50 µM. Further, in assay [1], the IC95 is over 50 µM.
For the molecule `CC(=O)O[C@H]1[C@H](O)C2=C(CC[C@H]3C(C)(C)[C@@H](OS(=O)(=O)O)[C@H](OC(=O)CCCCCCCCCCCCCCCO)C[C@]23C)C2=CC[C@H]([C@H](C)CCC3(C(C)(C)O)CO3)[C@]21C` (some centres undefined), in assay [1], the IC95 is 6 µM. For the same molecule, the IC50 was 5 µM in assay [2]; 10 µM in assay [8]; 14 µM in assay [3]; over 50 µM in assay [4]; over 50 µM in assay [5].
Turning to `C=C(CC[C@@H](C)[C@H]1CC[C@H]2C3=C([C@@H](O)[C@H](OC(C)=O)[C@]12C)[C@@]1(C)C[C@@H](O)[C@H](OS(=O)(=O)O)C(C)(C)[C@@H]1CC3)C(C)C`, the IC50 in assay [6] is 30 µM; in assay [2] it was 5 µM; in assay [7] it was 10 µM; in assay [8], 5 µM; in assay [3], 15 µM; in assay [4], over 50 µM. The same molecule came in with an IC50 in assay [5] of over 50 µM. For the same molecule, the IC95 in assay [1] was found to be 50 µM.
As to `C=C(CC[C@@H](C)[C@H]1CC=C2C3=C([C@@H](O)[C@H](OC(C)=O)[C@@]21C)[C@@]1(C)C[C@@H](O)[C@H](OC(=O)CCC(=O)O)C(C)(C)[C@@H]1CC3)C(C)C`, in assay [1], the IC95 was 6 µM. Also, the IC50 in assay [2] is 3 µM; in assay [8], 5 µM; in assay [3], 12 µM; in assay [4] it was over 50 µM; in assay [5], over 50 µM.
Turning to `C=C(CC[C@@H](C)[C@H]1CC=C2C3=C([C@@H](O)[C@H](OC(C)=O)[C@@]21C)[C@@]1(C)C[C@@H](O)[C@H](OS(=O)(=O)O)C(C)(C)[C@@H]1CC3)C(C)C` [INTEGRACIDE A], the IC50 in assay [6] was 50 µM; in assay [2] it was 4 µM; in assay [8], 5 µM; in assay [3], 9 µM; in assay [4] it was over 50 µM; in assay [5] it was over 50 µM. The IC95 in assay [1] stood at 25 µM.
As for `C=C(CC[C@@H](C)[C@H]1CC=C2C3=C([C@@H](O)[C@H](OC(C)=O)[C@@]21C)[C@@]1(C)C[C@@H](O)[C@H](O)C(C)(C)[C@@H]1CC3)C(C)C` [INTEGRACIDE B], the IC50 was 82 µM in assay [2], over 100 µM in assay [3], over 50 µM in assay [4] and over 50 µM in assay [5].

For orientation: IC50 means the midpoint of a concentration-inhibition curve.

(Values after ChEMBL document CHEMBL1147233, “Chemistry and structure-activity relationship of HIV-1 integrase inhibitor integracide B and related natural products” (J Nat Prod, 2003).)
